Laboratory results reported in ChEMBL document CHEMBL3351600, “Sulfur, selenium and tellurium pseudopeptides: synthesis and biological evaluation” (Bioorg Med Chem, 2014).

How the values were obtained:
CAKI-1 = assay: Growth inhibition of human CAKI-1 cells after 48 hrs; type: functional; details: CAKI-1, 48 h
How it was run: (§1)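 NCI-60 human tumour cell line panel screen run at the US National Cancer Institute under its standard cytotoxicity protocol. It covers leukaemia, NSCLC, colon, CNS, melanoma, ovarian, renal, prostate and breast lines. An initial single-dose test was followed by five-dose testing with 48 h compound exposure.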

[1] = Growth inhibition of human UO31 cells after 48 hrs; type: functional; details: UO-31, 48 h
How it was run: (§2)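 Run by the NCI 58-cell-line screen under its standard cytotoxicity protocol. Compounds were first tested at a single dose, then at five doses. Cells were exposed to compound for 48 h.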

DU-145 = assay: Growth inhibition of human DU145 cells after 48 hrs; type: functional; details: DU-145, 48 h; how it was run: as §1
[2] = Growth inhibition of human BT549 cells after 48 hrs; type: functional; details: BT-549, 48 h; how it was run: as §1
MDA-MB-468 = assay: Growth inhibition of human MDA-MB-468 cells after 48 hrs; type: functional; details: MDA-MB-468, 48 h; how it was run: as §1
MCF7 = assay: Cytotoxicity against human MCF7 cells assessed as cell viability after 24 hrs incubation by MTT assay; type: functional, cell-based; details: MCF7, 24 h
How it was run: (§3)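 Cell lines came from DSMZ; primary human fibroblasts served as non-cancer controls. Cells were grown in medium with 10% FCS, seeded at 50,000 cells/ml, and grown 2 days at 37 °C, 10% CO2. Serial dilutions were then added for 24 h. MTT (final 0.5 mg/ml) was added for 2 h. Formazan was pelleted, PBS-washed, dissolved in isopropanol/0.4% HCl and read at 590 nm. Two parallel experiments were run. IC50 was taken as the concentration giving 50% of untreated-control absorbance.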

A-431 = assay: Cytotoxicity against human A431 cells assessed as cell viability after 24 hrs incubation by MTT assay; type: functional, cell-based; details: A-431, 24 h; how it was run: as §3
[3] = Octanol-water partition coefficient, log P of the compound by HPLC analysis; type: physicochemical
How it was run: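 Lipophilicity was measured by reversed-phase HPLC on a Nucleosil C18 column with isocratic water/methanol (3:1) at 0.5 ml/min and UV detection at 230 and 245 nm. Dead time was set with thiourea (t0 0.728 min). Retention factor was k = (tR − t0)/t0, and log P came from a calibration against at least six reference compounds.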

K562 = assay: Growth inhibition of human K562 cells after 48 hrs; type: functional; details: K562, 48 h; how it was run: as §1
A549 = assay: Growth inhibition of human A549/ATCC cells after 48 hrs; type: functional; details: A549, 48 h; how it was run: as §1
[4] = Growth inhibition of human EKVX cells after 48 hrs; type: functional; how it was run: as §1
HOP-62 = assay: Growth inhibition of human HOP62 cells after 48 hrs; type: functional; details: HOP-62, 48 h; how it was run: as §1
[5] = Growth inhibition of human HOP92 cells after 48 hrs; type: functional; details: HOP-92, 48 h; how it was run: as §1
NCI-H322M = assay: Growth inhibition of human NCI-H322M cells after 48 hrs; type: functional; how it was run: as §1
NCI-H460 = assay: Growth inhibition of human NCI-H460 cells after 48 hrs; type: functional; details: NCI-H460, 48 h; how it was run: as §1
NCI-H522 = assay: Growth inhibition of human NCI-H522 cells after 48 hrs; type: functional; details: NCI-H522, 48 h; how it was run: as §1
[6] = Growth inhibition of human HCT116 cells after 48 hrs; type: functional; details: HCT-116, 48 h; how it was run: as §1
HT-29 = assay: Growth inhibition of human HT-29 cells after 48 hrs; type: functional; details: HT-29, 48 h; how it was run: as §1
SW-620 = assay: Growth inhibition of human SW620 cells after 48 hrs; type: functional; details: SW-620, 48 h; how it was run: as §2
SF-268 = assay: Growth inhibition of human SF268 cells after 48 hrs; type: functional; details: SF-268, 48 h; how it was run: as §1
[7] = Growth inhibition of human SF539 cells after 48 hrs; type: functional; details: SF-539, 48 h; how it was run: as §1
U-251 = assay: Growth inhibition of human U251 cells after 48 hrs; type: functional; details: U-251, 48 h; how it was run: as §2
SK-MEL-28 = assay: Growth inhibition of human SK-MEL-28 cells after 48 hrs; type: functional; details: SK-MEL-28, 48 h; how it was run: as §1
SK-MEL-5 = assay: Growth inhibition of human SK-MEL-5 cells after 48 hrs; type: functional; details: SK-MEL-5, 48 h; how it was run: as §2
[8] = Growth inhibition of human UACC62 cells after 48 hrs; type: functional; details: UACC-62, 48 h; how it was run: as §2
IGROV-1 = assay: Growth inhibition of human IGROV1 cells after 48 hrs; type: functional; details: IGROV-1, 48 h; how it was run: as §1
[9] = Growth inhibition of human OVCAR3 cells after 48 hrs; type: functional; details: OVCAR-3, 48 h; how it was run: as §1
[10] = Growth inhibition of human OVCAR8 cells after 48 hrs; type: functional; details: OVCAR-8, 48 h; how it was run: as §1
[11] = Growth inhibition of human NCI-ADR-RES cells after 48 hrs; type: functional; how it was run: as §1
SK-OV-3 = assay: Growth inhibition of human SKOV3 cells after 48 hrs; type: functional; details: SK-OV-3, 48 h; how it was run: as §2
[12] = read-out: pLC50 (the source's name) (converted)

Structure (SMILES): COc1ccc(N(CC(=O)NCCC[Te]c2ccccc2)C(=O)CNC(=O)OC(C)(C)C)cc1
- GI50 (CAKI-1): 2.09 µM
- LC50 (CAKI-1): > 100 µM
- TGI (CAKI-1; read-out: pTGI (converted)): 5.62 µM
- GI50 [1]: 2.4 µM
- LC50 [1]: > 100 µM
- TGI ([1]; read-out: pTGI (converted)): 9.12 µM
- GI50 (DU-145): 2.88 µM
- LC50 (DU-145): 30.9 µM
- TGI (DU-145; read-out: pTGI (converted)): 7.59 µM
- GI50 [2]: 1.7 µM
- LC50 (concentration killing 50% of cells) [2]: > 100 µM
- TGI ([2]; read-out: pTGI (converted)): 4.9 µM
- GI50 (MDA-MB-468): 3.16 µM
- LC50 (MDA-MB-468): 60.3 µM
- TGI (MDA-MB-468; read-out: pTGI (converted)): 11 µM
- IC50 (MCF7): 5 µM
- IC50 (A-431): 5 µM
- logP [3]: 4.2
- GI50 (K562): 5.5 µM
- CC50 (K562; [12]): > 100 µM
- TGI (K562; read-out: pTGI (converted)): > 100 µM
- GI50 (A549): 0.525 µM
- CC50 (A549; [12]): 6.76 µM
- TGI (A549; read-out: pTGI (converted)): 2.19 µM
- GI50 [4]: 0.324 µM
- CC50 [4, 12]: > 100 µM
- TGI ([4]; read-out: pTGI (converted)): 2.34 µM
- GI50 (HOP-62): 2.19 µM
- CC50 (HOP-62; [12]): 11 µM
- TGI (HOP-62; read-out: pTGI (converted)): 4.68 µM
- GI50 [5]: 2.95 µM
- CC50 [5, 12]: 66.1 µM
- TGI ([5]; read-out: pTGI (converted)): 4.9 µM
- GI50 (NCI-H322M): 2.29 µM
- CC50 (NCI-H322M; [12]): > 100 µM
- TGI (NCI-H322M; read-out: pTGI (converted)): 6.61 µM
- GI50 (NCI-H460): 0.447 µM
- CC50 (NCI-H460; [12]): 7.59 µM
- TGI (NCI-H460; read-out: pTGI (converted)): 1.86 µM
- GI50 (NCI-H522): 2.57 µM
- CC50 (NCI-H522; [12]): 56.2 µM
- TGI (NCI-H522; read-out: pTGI (converted)): 10.5 µM
- GI50 [6]: 2.09 µM
- CC50 [6, 12]: 49 µM
- TGI ([6]; read-out: pTGI (converted)): 6.46 µM
- GI50 (HT-29): 3.8 µM
- CC50 (HT-29; [12]): > 100 µM
- TGI (HT-29; read-out: pTGI (converted)): 13.8 µM
- GI50 (SW-620): 3.47 µM
- CC50 (SW-620; [12]): > 100 µM
- TGI (SW-620; read-out: pTGI (converted)): 14.5 µM
- GI50 (SF-268): 2.69 µM
- CC50 (SF-268; [12]): 100 µM
- TGI (SF-268; read-out: pTGI (converted)): 7.59 µM
- GI50 [7]: 2.14 µM
- CC50 [7, 12]: 15.8 µM
- TGI ([7]; read-out: pTGI (converted)): 4.79 µM
- GI50 (U-251): 2.4 µM
- CC50 (U-251; [12]): 49 µM
- TGI (U-251; read-out: pTGI (converted)): 6.46 µM
- GI50 (SK-MEL-28): 3.09 µM
- CC50 (SK-MEL-28; [12]): 36.3 µM
- TGI (SK-MEL-28; read-out: pTGI (converted)): 10 µM
- GI50 (SK-MEL-5): 3.16 µM
- CC50 (SK-MEL-5; [12]): 34.7 µM
- TGI (SK-MEL-5; read-out: pTGI (converted)): 9.12 µM
- GI50 [8]: 1.66 µM
- CC50 [8, 12]: 8.71 µM
- TGI ([8]; read-out: pTGI (converted)): 3.8 µM
- GI50 (IGROV-1): 2.24 µM
- CC50 (IGROV-1; [12]): 25.7 µM
- TGI (IGROV-1; read-out: pTGI (converted)): 5.37 µM
- GI50 [9]: 3.02 µM
- CC50 [9, 12]: 100 µM
- TGI ([9]; read-out: pTGI (converted)): 7.94 µM
- GI50 [10]: 2.4 µM
- LC50 [10]: > 100 µM
- TGI ([10]; read-out: pTGI (converted)): 6.92 µM
- GI50 [11]: 2.88 µM
- LC50 [11]: > 100 µM
- TGI ([11]; read-out: pTGI (converted)): 7.24 µM
- GI50 (SK-OV-3): 2.34 µM
- CC50 (SK-OV-3; [12]): 10 µM
- TGI (SK-OV-3; read-out: pTGI (converted)): 4.79 µM
- Retention_time: 1.548 min
